{"source": "ChEMBL document CHEMBL3232818", "about": "“Imidazole-derived 2-[N-carbamoylmethyl-alkylamino]acetic acids, substrate-dependent modulators of insulin-degrading enzyme in amyloid-β hydrolysis” (Eur J Med Chem, 2014)", "key": {"[1]": {"target": "Insulin-degrading enzyme (Homo sapiens) (UniProt P14735)", "assay": "Inhibition of IDE in human SH-SY5Y cells expressing human APP751 with Swedish mutant/human […] assessed as increase of amyloid beta (1 to 42) level after 24 to 48 hrs by ELISA", "assay_type": "cell-based", "in_short": "(§1)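 SH-SY5Y APPswe and APPwt lines kept in DMEM with 10% fetal calf serum, 2 mM L-glutamine, 5% CO2, 37 °C. Seeded at 1.94 10^5 cells/well and treated 24 h later with vehicle or drug at 0.1 or 10 μM (from 10 mM DMSO stock) for 24 h and 48 h. Medium cleared by centrifugation and assayed by ELISA. Aβ1-42 used 100 μL of medium undiluted; Aβ1-40 used 10 μL diluted 1:10. Duplicates in three independent experiments, normalized to untreated cells.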"}, "[2]": {"target": "Insulin-degrading enzyme (Homo sapiens) (UniProt P14735)", "assay": "Inhibition of IDE in human SH-SY5Y cells expressing human APP751 with Swedish mutant/human […] assessed as increase of amyloid beta (1 to 40) level after 24 to 48 hrs by ELISA", "assay_type": "cell-based", "in_short": "as §1"}, "Insulin-degrading enzyme": {"target": "T1, Insulin-degrading enzyme (Homo sapiens, UniProt P14735)", "T1 sequence (P14735 whole entry)": "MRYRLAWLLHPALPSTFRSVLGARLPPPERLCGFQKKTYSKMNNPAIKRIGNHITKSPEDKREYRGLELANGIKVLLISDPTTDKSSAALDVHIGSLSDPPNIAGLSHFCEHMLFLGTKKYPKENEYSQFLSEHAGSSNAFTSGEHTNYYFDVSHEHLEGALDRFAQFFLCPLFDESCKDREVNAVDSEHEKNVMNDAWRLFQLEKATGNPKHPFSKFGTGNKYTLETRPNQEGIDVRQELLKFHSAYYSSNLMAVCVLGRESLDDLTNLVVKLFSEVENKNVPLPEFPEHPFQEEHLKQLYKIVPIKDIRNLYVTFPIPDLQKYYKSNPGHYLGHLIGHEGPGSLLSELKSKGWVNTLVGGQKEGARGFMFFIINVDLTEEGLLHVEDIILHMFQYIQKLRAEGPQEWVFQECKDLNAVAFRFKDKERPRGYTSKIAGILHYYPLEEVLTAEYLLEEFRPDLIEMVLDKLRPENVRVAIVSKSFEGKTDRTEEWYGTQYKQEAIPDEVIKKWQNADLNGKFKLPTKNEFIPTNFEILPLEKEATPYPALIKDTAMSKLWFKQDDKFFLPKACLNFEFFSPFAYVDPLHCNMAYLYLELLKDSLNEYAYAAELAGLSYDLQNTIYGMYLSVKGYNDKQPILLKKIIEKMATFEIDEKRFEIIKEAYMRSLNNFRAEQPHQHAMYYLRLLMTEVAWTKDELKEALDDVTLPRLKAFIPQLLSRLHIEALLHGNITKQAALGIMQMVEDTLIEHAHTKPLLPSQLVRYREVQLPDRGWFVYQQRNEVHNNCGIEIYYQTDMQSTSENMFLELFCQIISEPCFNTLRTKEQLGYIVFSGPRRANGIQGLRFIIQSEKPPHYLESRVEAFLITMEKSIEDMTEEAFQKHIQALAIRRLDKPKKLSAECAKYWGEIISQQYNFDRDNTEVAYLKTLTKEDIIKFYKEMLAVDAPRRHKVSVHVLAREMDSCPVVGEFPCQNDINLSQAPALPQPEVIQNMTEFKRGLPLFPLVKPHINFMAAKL", "assay": "Inhibition of human recombinant IDE-mediated amyloid beta (16 to 23) hydrolysis using ATTO 655-Cys-Lys-Leu-Val-Phe-Phe-Ala-Glu-Asp-Trp as substrate preincubated for 10 mins measured after 30 mins by spectrophotometer analysis"}, "[3]": {"assay": "PBS-octanol partition coefficient, log D of the compound", "assay_type": "physicochemical"}, "[4]": {"target": "Insulin-degrading enzyme (Homo sapiens) (UniProt P14735)", "assay": "Inhibition of IDE in human SH-SY5Y cells expressing human APP751 with Swedish mutant/human […] assessed as effect on CTFs level after 24 to 48 hrs by Western blot"}, "[5]": {"assay": "Apparent permeability across human Caco2 cells at 10 uM after 1 hr by LC-MS/MS analysis", "assay_type": "ADME, cell-based", "settings": "Caco-2"}, "[6]": {"target": "T2, Insulin-degrading enzyme (Mus musculus) (UniProt Q9JHR7)", "T2 sequence (whole entry)": "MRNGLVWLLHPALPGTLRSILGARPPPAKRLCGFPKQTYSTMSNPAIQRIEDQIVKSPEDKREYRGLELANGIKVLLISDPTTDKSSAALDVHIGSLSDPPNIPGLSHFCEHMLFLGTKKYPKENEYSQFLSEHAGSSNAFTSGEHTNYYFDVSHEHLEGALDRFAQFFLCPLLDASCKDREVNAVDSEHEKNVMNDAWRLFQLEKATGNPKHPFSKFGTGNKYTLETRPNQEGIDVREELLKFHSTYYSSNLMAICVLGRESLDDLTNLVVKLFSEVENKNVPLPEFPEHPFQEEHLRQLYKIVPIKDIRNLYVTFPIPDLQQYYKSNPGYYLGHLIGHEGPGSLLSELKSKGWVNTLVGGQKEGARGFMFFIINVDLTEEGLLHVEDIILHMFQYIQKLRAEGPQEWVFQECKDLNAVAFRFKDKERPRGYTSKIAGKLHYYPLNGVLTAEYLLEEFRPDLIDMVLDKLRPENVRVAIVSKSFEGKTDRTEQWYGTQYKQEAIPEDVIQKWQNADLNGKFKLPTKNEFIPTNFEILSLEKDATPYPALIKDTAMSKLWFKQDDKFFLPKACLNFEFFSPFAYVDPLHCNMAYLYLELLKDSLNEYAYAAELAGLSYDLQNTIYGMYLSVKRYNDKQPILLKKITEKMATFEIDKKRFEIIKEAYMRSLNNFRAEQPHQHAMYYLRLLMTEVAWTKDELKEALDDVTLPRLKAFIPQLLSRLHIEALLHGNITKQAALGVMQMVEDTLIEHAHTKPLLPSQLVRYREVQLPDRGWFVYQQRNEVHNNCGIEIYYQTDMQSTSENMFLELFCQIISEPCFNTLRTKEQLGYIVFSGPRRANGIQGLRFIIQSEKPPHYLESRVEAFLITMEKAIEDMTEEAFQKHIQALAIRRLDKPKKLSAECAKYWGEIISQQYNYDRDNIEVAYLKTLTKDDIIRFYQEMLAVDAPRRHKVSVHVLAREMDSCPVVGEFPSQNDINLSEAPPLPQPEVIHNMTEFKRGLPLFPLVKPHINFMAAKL", "assay": "Inhibition of IDE in mouse Min6 cells assessed as effect on 11 mM of glucose-induced insulin secretion at 10 uM after 24 hrs by ELISA", "assay_type": "cell-based"}, "[7]": {"target": "Insulin-degrading enzyme (Homo sapiens) (UniProt P14735)", "assay": "Inhibition of IDE in human SH-SY5Y cells expressing human APP751 with Swedish mutant/human […] assessed as effect on APP holoproteins level after 24 to 48 hrs by Western blot"}, "[8]": {"target": "T2, Insulin-degrading enzyme (Mus musculus)", "assay": "Inhibition of IDE in mouse Min6 cells assessed as effect on 2.8 mM of glucose-induced insulin secretion at 10 uM after 24 hrs by ELISA", "assay_type": "cell-based"}, "[9]": {"target": "Insulin-degrading enzyme (Homo sapiens) (UniProt P14735)", "assay": "Inhibition of human recombinant IDE-mediated insulin hydrolysis assessed as residual insulin level at 100 uM preincubated for 10 mins measured after 30 mins by spectrophotometer analysis"}, "Plasma": {"system": "Plasma", "assay": "Prodrug conversion in mouse plasma assessed as half life of BDM43079 formation at 10 uM by LC-MS/MS analysis", "assay_type": "ADME, cell-free"}, "[10]": {"target": "T2, Insulin-degrading enzyme (Mus musculus)", "assay": "Inhibition of IDE in mouse Min6 cells assessed as effect on 20 mM of glucose-induced insulin secretion at 10 uM after 24 hrs by ELISA", "assay_type": "cell-based"}, "[11]": {"assay": "Solubility of the compound in PBS at pH 7.4", "assay_type": "physicochemical"}, "[12]": {"target": "Insulin-degrading enzyme (Homo sapiens) (UniProt P14735)", "assay": "Inhibition of IDE in immortalized human hepatocytes assessed as effect on insulin-induced PEPCK mRNA expression at 10 uM after 24 hrs by quantitative RT-PCR analysis", "assay_type": "cell-based", "design": "scale not given: the % may be the effect or the level left", "settings": "Hepatocyte"}, "[13]": {"assay": "Prodrug conversion in IHH cell culture medium assessed as half life of BDM43079 formation at 10 uM by LC-MS/MS analysis", "assay_type": "ADME, cell-based", "settings": "human, hh", "in_short": "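Conversion to the active acid followed in William's E medium with 10% fetal calf serum.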"}}, "note": "Active and inactive are the calls of the source. No cut-off for these calls is given here."}
{"smiles": "CNC(=O)[C@H](Cc1c[nH]cn1)NC(=O)CN(CCCc1ccccc1)CC(=O)OC", "values": [{"measurement": "inhibition", "setting": "[1]", "result": "Dose-dependent effect"}, {"measurement": "inhibition", "setting": "[2]", "result": "Dose-dependent effect"}, {"measurement": "IC50", "setting": "Insulin-degrading enzyme", "result": "> 100", "unit": "µM"}, {"measurement": "logD", "setting": "[3]", "result": 1.1}, {"measurement": "inhibition", "setting": "[4]", "result": "inactive"}, {"measurement": "Papp at 1 h, 10 µM", "setting": "[5]", "result": 0.2, "unit": "×10⁻⁶ cm/s"}, {"measurement": "Activity", "setting": "[6]", "result": 78.8, "unit": "µg/L"}, {"measurement": "inhibition", "setting": "[7]", "result": "inactive"}, {"measurement": "Activity", "setting": "[8]", "result": 21.2, "unit": "µg/L"}, {"measurement": "Activity", "setting": "[9]", "result": 50, "unit": "%"}, {"measurement": "t1/2", "setting": "Plasma", "result": 6, "unit": "min"}, {"measurement": "Activity", "setting": "[10]", "result": 132, "unit": "µg/L"}, {"measurement": "solubility", "setting": "[11]", "result": 74, "unit": "µM"}, {"measurement": "Activity", "setting": "[12]", "result": 62, "unit": "%"}, {"measurement": "t1/2", "setting": "[13]", "result": 11.3, "unit": "h"}]}
{"smiles": "COC(=O)[C@H](Cc1c[nH]cn1)NC(=O)CN(CCCc1ccccc1)CC(=O)O", "values": [{"measurement": "IC50", "setting": "Insulin-degrading enzyme", "result": 0.6, "unit": "µM"}]}
{"smiles": "COC(=O)[C@H](Cc1ccccc1)NC(=O)CN(CC(=O)O)Cc1ccccc1", "values": [{"measurement": "IC50", "setting": "Insulin-degrading enzyme", "result": "> 100", "unit": "µM"}]}
